Yeast growth inh: reduces growth of yeast BB579 in restrictive medium. S. cerevisiae BB579 growth, OD615, 48 h. inhibition, % at 10 µM. 140,000 tested, 0.51% active. AID 804;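 active means inhibition above a set limit, 3 SD over the mean compound inhibition, cut at about 44% in these data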
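controls = amphotericin B 10 µg/mL, positive | assay system = DeaD yeast strain BB579 | schedule = 48 h compound exposure at 30 °C after 4 h preincubation | detection = OD615 turbidity measurement | medium = restrictive CSMM-D medium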
sEH inhibitor: blocks human soluble epoxide hydrolase activity; P34913; recombinant human sEH enzymatic activity assay; inhibition, % at 2 µM; 91,000 tested, 0.34% active; AID 707; in the data active means inhibition above about 80%
Target sequence (P34913 whole entry, looked up): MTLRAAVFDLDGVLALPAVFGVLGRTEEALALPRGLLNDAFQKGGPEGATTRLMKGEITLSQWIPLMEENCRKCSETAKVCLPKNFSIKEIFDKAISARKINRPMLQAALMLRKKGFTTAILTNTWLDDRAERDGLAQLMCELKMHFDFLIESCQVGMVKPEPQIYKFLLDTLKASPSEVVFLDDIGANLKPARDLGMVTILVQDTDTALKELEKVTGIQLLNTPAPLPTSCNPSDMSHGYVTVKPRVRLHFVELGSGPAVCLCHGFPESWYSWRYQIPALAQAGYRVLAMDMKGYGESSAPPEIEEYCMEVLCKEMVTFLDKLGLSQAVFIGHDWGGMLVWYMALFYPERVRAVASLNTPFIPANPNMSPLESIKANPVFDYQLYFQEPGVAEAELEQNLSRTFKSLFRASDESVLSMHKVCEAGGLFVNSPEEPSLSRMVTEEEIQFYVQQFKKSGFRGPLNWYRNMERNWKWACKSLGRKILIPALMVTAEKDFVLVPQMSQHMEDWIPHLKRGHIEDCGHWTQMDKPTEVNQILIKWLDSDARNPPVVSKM
SDO1 yeast rescue: restores growth of sdo1-depleted yeast | S. cerevisiae sdo1-depleted JHY4D growth rescue, OD600 30 h; active compounds read high; pdr5 snq2 efflux-pump mutant strain | z-score at 10 µM | 140,000 tested, 0.21% active | AID 817;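 active means z-score above 3 at both the 24 hr and the 30 hr optical density reads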;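 further: z-score against mean and SD of all compound wells on the same plate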
Measles CPE: protection of cells from measles virus | 140,000 tested, 1.5% active | Measles virus-infected cells, CPE protection, absorbance | protection (pct of control), % at 4 µM; in the data active means protection mostly above about 24%, no sharp cut-off; inactive means mostly below about 26%
Yeast lifespan up: extends the lifespan of yeast; S. cerevisiae growth with nicotinamide, OD615; deaD strain in restrictive glucose medium; inhibition of the nicotinamide effect, % at 10 µM; 130,000 tested, 0.68% active; AID 775;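 active means inhibition above a set limit, placed 3 SD over the median of all compounds, cut at about 26% in these data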;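 further: 0% = nicotinamide-treated wells and 100% = cells grown without nicotinamide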
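assay system = DeaD-strain S. cerevisiae | buffer or medium = restrictive glucose medium | reagent = 1.5 mM nicotinamide | compound = 10 µM single point, 0.25% DMSO | incubation = 48 h compound exposure at 30 °C, humidified | signal = OD615 measurement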
sEH activator: increases human soluble epoxide hydrolase activity. P34913. activation, % at 2 µM. purified human sEH enzymatic activity, activator screen. 91,000 tested, 0.04% active; in the data active means activation above about 37%
SDO1 rescue DR: confirmation of growth rescue in SDO1-depleted yeast, bone marrow failure | 440 tested, 44% active | S. cerevisiae JHY4D (SDO1-depleted) growth rescue, OD600, 30 h; active compounds read high; efflux-deficient strain, SNQ2 and PDR5 mutated | AID 949 | OD recovery (concentration not given with the values) | shares compounds with SDO1 yeast rescue;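 active means yeast growth recovered at 30 hours, either rising with dose fitted slope above 0.001 or with average optical density gain above 0.07, some results past the limit were not filed as active; inactive means growth falling with dose or no effect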;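 further: gain in OD600 from 0 h to 30 h averaged across all seven doses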
* hit, by the source's call; . = no result shown. The list is not random: actives were taken first. Their share in the collection is about 3%.

SMILES	Yeast growth inh	sEH inhibitor	SDO1 yeast rescue	Measles CPE	Yeast lifespan up	sEH activator	SDO1 rescue DR
Cc1cccc(NC(=O)CSc2nc(N)cc(N)n2)c1	-43	7	0.58	13	.	-8	.
Cc1oc(CC(C)C)c(CN)c1C(=O)O	-27	-10	2.4	27	-20	8	.
Cc1onc(-c2c(F)cccc2Cl)c1C(=O)NC1CCSC1=O (stereo not drawn)	-39	-8	5*	12	-4	6	0.059
Cc1nc2ncnn2c(C)c1CCC(=O)O	-17	-8	3.9*	9	-1	8	0.099*
CC1CCCC(C)N1C(=O)c1cc2ncc(CCCl)cn2n1 (stereo not drawn)	-24	.	0.11	6	2	.	.
C/C(=N/NC(=O)c1cnccn1)c1cccs1	7	.	1.6	16	1	.	.
CCCCOCC1CN(c2ccccc2)C(=O)CS1 (stereo not drawn)	-30	6	-0.16	12	3	-7	.
COC(=O)c1ccc(C2c3c(oc4ccc(F)cc4c3=O)C(=O)N2CCO)cc1 (stereo not drawn)	-49	.	1.9	7	-5	.	0.061
CSCC[C@H](NC(=O)OC(C)(C)C)c1nnc(SCC(N)=O)o1	-42	-3	9.6*	2	-8	3	0.046*
CCN(CC)S(=O)(=O)c1ccc(-c2nnc(SCC(=O)Nc3nc(C)cs3)o2)cc1	-26	.	2.2	13	-3	.	0.054
O=C(CSc1nnnn1-c1ccccc1)Nc1nc(-c2ccccc2)ns1	-6	-4	2	5	4	8	0.071*
O=C(COc1ccc2ccccc2c1)Nc1ccc(S(=O)(=O)N2CCCCCC2)cc1	-15	25	0.36	14	.	-23	.
COC(C(=O)Nc1ccc(S(=O)(=O)Nc2cccc3ccccc23)cc1)c1ccccc1 (stereo not drawn)	-26	.	8.8*	8	3	.	0.065
COc1ccccc1OC(C)C(=O)O (stereo not drawn)	4	-10	5.2*	7	-4	8	0.068
CCOc1ccc(C(O)C(CN2CCOCC2)c2ccccc2)cc1 (stereo not drawn)	-32	-15	-1.2	4	-16	14	.
Cc1nnc(SCC(=O)NC2CCCCC2)n(N)c1=O	-15	11	-0.21	18	-10	-12	.
CC(C)CCn1c(Sc2nc3ccccc3o2)nc2c1c(=O)[nH]c(=O)n2C	-57	.	-0.17	6	-5	.	.
O=C(NCCO)c1nc(NCCO)c2ccccc2n1	-26	4	5.6*	24	-3	-6	0.031
CCC(=O)OCCn1c(=O)c2cc3c(=O)n(CCOC(=O)CC)c(=O)c3cc2c1=O	-30	9	2.6	20	-11	-10	0.083*
Cc1cc(C)c(C)c(S(=O)(=O)N2CCC(C(=O)Nc3ccccc3N3CCOCC3)CC2)c1C	-52	.	-0.01	10	3	.	.
O=C(CN1CCCCCC1)Nc1cccc(Br)c1	-33	-2	0.65	2	4	3	.
Cc1ccc(C2/C(=C(\O)c3ccc4c(c3)OCCO4)C(=O)C(=O)N2CCCN(C)C)o1 (stereo not drawn)	3	-5	6.9*	10	-4	5	0.097*
Cc1ccn2c(Nc3ccccc3C)c(-c3ccncc3)nc2c1	-26	.	-1.9	9	0	.	.
N#Cc1nc(-c2ccco2)oc1N1CCC(Cc2ccccc2)CC1	-14	-19	-1.5	7	-13	20	.
CCN(CC)S(=O)(=O)c1ccc(Cc2ncc(C(F)(F)F)cc2Cl)s1	-17	5	12*	3	-4	-6	0.076*
SMILES	Yeast growth inh	sEH inhibitor	SDO1 yeast rescue	Measles CPE	Yeast lifespan up	sEH activator	SDO1 rescue DR
CCc1ccc(S(=O)(=O)NCCc2csc(-c3cccnc3)n2)s1	-31	-20	4.4*	3	2	19	0.052
Nc1cc(-c2ccc(Br)cc2)[nH]n1	-33	.	5.4*	5	-6	.	0.096*
CC(C)(C)OC(=O)N/N=C\C=C\c1ccc2c(c1)OCO2	-5	.	-0.53	17	0	.	.
O=[N+]([O-])c1cc(S(=O)(=O)N2CCCC2)ccc1N/N=C/c1ccncc1	-15	.	0.23	10	5	.	0.053
CCOc1ccccc1-c1ccc(C(=O)NCc2ccccc2)o1	-3	.	-1.5	3	-3	.	.
Cc1ccc(C(=O)N(Cc2ccc3c(c2)OCO3)Cc2nc3ccccc3c(=O)[nH]2)cc1	-24	-18	8.5*	4	-8	11	0.091*
COC(=O)c1ccc2[nH]c(C)cc(=O)c2c1	-17	-10	6*	11	-4	11	0.039
CCOc1cc(C#N)c(NC(=O)c2cccnc2)cc1OCC	-21	-10	1.4	5	-25	8	0.058
OCCNc1nc(N2CCN(Cc3ccccc3)CC2)nc2ccccc12	-73	10	-0.42	4	0	-10	.
Cc1ccc(NC(=S)N(CCN2CCCCC2)Cc2ccco2)cc1	-23	.	0.25	29	2	.	.
O=C(CCC(=O)Nc1ccccc1Cl)N/N=C1\CCCc2ccccc21	-41	.	13*	18	-1	.	0.083*
O=[N+]([O-])c1cc(S(=O)(=O)N2CCCC2)ccc1N/N=C/c1cccs1	-36	-16	1.5	1	1	13	0.055
COC(Cc1n[nH]c(=S)n1-c1ccc(Cl)cc1)OC	-60	8	0.06	19	-1	-5	.
CCOc1cc(C(=O)N2CCCC2)cc(OCC)c1OCC	2	5	1.8	7	-4	0	0.042
Cc1ccc(-n2nnnc2SCC(=O)Nc2nc(-c3ccc(F)cc3)cs2)cc1C	-27	-3	0.64	27	-15	3	0.029
Cc1c(Cl)cccc1NC(=O)c1ccc(-n2ccnc2)nc1	-24	3	3.5*	5	-18	-3	0.051
CC1CCCCN1S(=O)(=O)c1ccc(C(=O)Nc2sccc2C(N)=O)cc1 (stereo not drawn)	-9	-12	-0.41	4	-10	10	.
O=C(CCN1CCCCCC1)Nc1ccc(F)c(F)c1	-37	.	0.2	14	-4	.	.
CCOC(=O)CCC(NC(=O)CCCC(=O)NC(CCC(=O)OCC)C(=O)OCC)C(=O)OCC (stereo not drawn)	-29	.	0.81	5	8	.	.

Compound activity from PubChem BioAssay.
